According to ChEMBL document CHEMBL5154824, “Design and synthesis of multifunctional microtubule targeting agents endowed with dual pro-apoptotic and anti-autophagic efficacy” (Eur J Med Chem, 2022):
In brackets after ≈: the same amount, converted by molar mass. Blank lines part the entries; values can stand above or below the molecule they belong to. Activity calls are given as the source filed them. The calls are words filed in the database; no cut-off is given here.

Experiments:
Emu-TCL1 = experiment: Induction of apoptosis in mouse Emu-TCL1 cells model of CLL assessed as mitochondrial membrane depolarization at 10 uM after 48 hrs by TMRM dye based flow cytometric analysis; assay type: functional, cell-based
Summary of the method: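 Splenocytes from Eμ-TCL1 leukaemic mice were treated with 10 μM or DMSO vehicle for 48 h, then TMRM-loaded. Flow cytometry gave the percentage of TMRM-low cells as mean ± SD (n = 3).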

SCC-4 [1] = experiment: Induction of apoptosis in human SCC-4 cells assessed as increase in apoptotic cells at 2 uM after 48 hrs by Annexin V-FITC/PI staining based flow cytometry method; assay type: functional, cell-based
Summary of the method: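 SCC4 cells were treated at 0.5 or 2 μM for 48 h, then stained with Annexin V/PI and analysed by flow cytometry. Data are mean ± SEM of three independent experiments, with an unpaired one-tailed t-test versus vehicle.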

[2] = Cytotoxicity against human FLO-1 cells assessed as inhibition of cell growth measured after 72 hrs by MTT assay; assay type: functional, cell-based; settings: FLO-1, 72 h
Summary of the method: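 Oesophageal adenocarcinoma lines were exposed to at least 8 increasing concentrations for 72 h. Viability was measured by MTT. IC50 is the mean ± SD of at least three independent experiments.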

Tubulin (Homo sapiens) [3] = target: T1, Tubulin (Homo sapiens) (UniProt P68371+Q9H4B7+P0DPH7+P68366+Q13509+Q71U36+P04350+Q3ZCM7+P07437+P68363+Q9BQE3+Q6PEY2+Q13885+Q9BVA1+Q9BUF5); experiment: Binding affinity to microtubule polymerization (unknown origin) assessed as formation of microtubule at 27.5 uM measured for 2 hrs by plate reader method; assay type: protein-complex assay
Summary of the method: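 25 μM tubulin in GAB buffer with compound at 27.5 μM or DMSO vehicle; podophyllotoxin 27.5 μM as destabiliser control. Polymerisation started by raising temperature from 4 to 37 °C at time 0; microtubule formation followed as absorbance increase over time.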

Albumin = Albumin (Bos taurus, UniProt P02769); experiment: Binding affinity to bovine serum albumin assessed as increase in fluorescence intensity; settings: cattle
Summary of the method: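 Saturation assay: compound fixed at 1 μM was incubated with increasing amounts of BSA. Fluorescence was read with excitation at 350 nm and emission at 450 nm in a plate reader.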

A2780 = experiment: Cytotoxicity against human A2780 cells assessed as inhibition of cell growth measured after 48 hrs by MTT assay; assay type: functional, cell-based; settings: A2780, 48 h
Summary of the method: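 MTT assay. Cells were exposed for 48 h to increasing concentrations of compound. Ovarian A2780 was paired with its P-gp-overexpressing A2780AD counterpart, and HeLa with HeLa β3, which overexpresses the tubulin β3 isotype. IC50 is the mean ± SD of three independent experiments.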

[4] = Ratio of IC50 for cytotoxicity against human HeLa cells overexpressing tubulin beta3 assessed as inhibition of cell growth measured after 48 hrs to IC50 for cytotoxicity against human HeLa cells assessed as inhibition of cell growth measured after 48 hrs; assay type: functional
Summary of the method: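 MTT assay: cells exposed to increasing compound concentrations for 48 h. Lines were A2780 and its P-gp-overexpressing A2780AD counterpart, and HeLa and HeLa β3 (tubulin β3-overexpressing). IC50 is the mean ± SD of three independent experiments. R/S is the IC50 in the resistant line divided by that in the parental line.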

[5] = Mutagenicity in Salmonella typhimurium TA100 in presence of rat liver S9 fraction at 0.3 to 60 uM by AMES test; assay type: toxicity, subcellular; settings: salmonella enterica subsp. enterica serovar typhimurium, s9, 60 µM; dose 0.3-60 µM
[6] = Mutagenicity in Salmonella typhimurium TA98 in absence of rat liver S9 fraction at 0.3 to 60 uM by AMES test; assay type: toxicity; settings: salmonella enterica subsp. enterica serovar typhimurium, s9, 60 µM; dose 0.3-60 µM
SCC-4 [7] = experiment: Induction of autophagy in human SCC-4 cells assessed as increase in LC3-II to LC3-I ratio at 10 uM in absence of EBSS measured after 3 hrs by Western blot analysis; assay type: functional, cell-based
Summary of the method: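 SCC4 cells were pre-incubated with or without EBSS for 30 min, then given 10 μM compound, with 10 μM chloroquine as reference, for 3 h. LC3-I/II was assessed by Western blot with GAPDH loading control. The LC3-II/LC3-I ratio came from densitometry, as mean ± SEM of four experiments, with an unpaired one-tailed t-test.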

HeLa [8] = experiment: Induction of morphological changes in human HeLa cells assessed as increase in actin stress fibres at 10 uM incubated for 3 hrs by phalloidin staining based laser scanning confocal microscopic analysis; assay type: functional, cell-based
Summary of the method: (§1)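 HeLa cells in growth medium were treated at 1 or 10 μM, with BafA1 300 nM as reference, for 3 h. Cells were fixed in 4% PFA, stained with anti-GM130 for the Golgi and AF647-phalloidin for actin, and imaged by laser scanning confocal microscopy.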

[9] = target: Mitogen-activated protein kinase; ERK1/ERK2 (Homo sapiens) (UniProt P27361+P28482); experiment: Inhibition of ERK1/2 phosphorylation in human HL-60 cells at 10 uM measured after 2 hrs by Immunoblotting analysis; assay type: cell-based
Summary of the method: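 HL-60 cells were treated at 10 μM or with DMSO vehicle for 2 h. Phospho-NF-κB and phospho-Erk1/2 were immunoblotted and quantified by densitometry relative to β-tubulin. Data are mean ± SD (n = 2), analysed by one-way ANOVA.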

[10] = Aqueous solubility of the compound in pH 3 measured after 24 hrs by HPLC/DAD/UV analysis; assay type: physicochemical; settings: aqueous solution at pH 3, pH 3
Summary of the method: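 Solubility in aqueous buffer at pH 3, measured by HPLC after 24 h.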

[11] = Metabolic stability in human liver microsomes assessed as apparent decay constant by HPLC analysis; assay type: ADME, Microsome
Summary of the method: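 Compound incubated with human liver microsomes plus an NADPH-generating system. Log % of compound recovered (100% at 0 min) was plotted against incubation time and fitted to a monoexponential decay. Controls were boiled microsomes, or microsomes without NADPH-GS, at 37 °C for 60 min.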

Tubulin (Homo sapiens) [12] = target: T1, Tubulin (Homo sapiens); experiment: Binding affinity to tubulin (unknown origin) assessed as fluorescence peak around 460 nm by UV/vis absorption spectroscopy; assay type: protein-complex assay
HeLa [13] = experiment: Induction of autophagy in human HeLa cells assessed as increase in number of autophagosomes formation at 1 uM measured after 3 hrs by immunofluorescence based laser scanning confocal microscopic analysis; assay type: functional, cell-based
Summary of the method: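 HeLa cells in growth medium were treated at 1 or 10 μM, with BafA1 300 nM as reference, for 3 h. Cells were fixed in ice-cold methanol, immunostained for LC3 (autophagosomes) and LAMP1, and imaged by laser scanning confocal microscopy.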

HeLa [14] = experiment: Inhibition of autophagosome degradationin human HeLa cells at 1 uM incubated for 3 hrs with HBSS medium by immunofluorescence based laser scanning confocal microscopic analysis; assay type: functional, cell-based
Summary of the method: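 HeLa cells were treated in HBSS at 1 or 10 μM, with BafA1 300 nM as reference, for 3 h. After fixation in ice-cold methanol, LC3 and LAMP1 were immunostained. Laser scanning confocal microscopy assessed autophagosome number and LC3/LAMP1 colocalisation.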

HeLa [15] = experiment: Induction of morphological changes in human HeLa cells assessed as effect on actin cytoskeleton at 10 uM incubated for 3 hrs by phalloidin staining based laser scanning confocal microscopic analysis; assay type: functional, cell-based; summary of the method: as §1
HeLa [16] = experiment: Induction of morphological changes in human HeLa cells assessed as golgi complex fragmentation at 1 uM incubated for 3 hrs by phalloidin staining based laser scanning confocal microscopic analysis; assay type: functional, cell-based; summary of the method: as §1

Mitogen-activated protein kinase; ERK1/ERK2 (Homo sapiens), sequence (P27361 whole entry, looked up): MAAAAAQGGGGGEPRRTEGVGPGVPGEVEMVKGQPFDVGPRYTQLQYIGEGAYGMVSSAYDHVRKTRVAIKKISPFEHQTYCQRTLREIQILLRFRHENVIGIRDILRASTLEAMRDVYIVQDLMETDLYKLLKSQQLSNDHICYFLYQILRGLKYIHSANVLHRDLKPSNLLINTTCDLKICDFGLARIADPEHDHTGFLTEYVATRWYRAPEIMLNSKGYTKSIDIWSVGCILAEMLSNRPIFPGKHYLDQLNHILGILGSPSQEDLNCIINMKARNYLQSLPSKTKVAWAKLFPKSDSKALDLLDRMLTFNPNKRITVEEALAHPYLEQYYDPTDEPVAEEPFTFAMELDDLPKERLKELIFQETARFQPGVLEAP
Mitogen-activated protein kinase; ERK1/ERK2 (Homo sapiens), sequence (P28482 whole entry, looked up): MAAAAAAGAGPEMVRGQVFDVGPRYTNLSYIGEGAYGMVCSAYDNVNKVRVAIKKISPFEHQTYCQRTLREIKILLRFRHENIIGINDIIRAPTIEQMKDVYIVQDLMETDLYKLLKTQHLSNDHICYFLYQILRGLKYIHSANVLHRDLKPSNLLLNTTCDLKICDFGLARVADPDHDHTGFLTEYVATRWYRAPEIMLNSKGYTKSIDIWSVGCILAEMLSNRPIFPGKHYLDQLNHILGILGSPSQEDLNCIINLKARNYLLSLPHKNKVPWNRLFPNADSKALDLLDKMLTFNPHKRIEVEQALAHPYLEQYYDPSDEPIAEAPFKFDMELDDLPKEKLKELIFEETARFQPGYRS
Albumin, sequence (P02769 whole entry): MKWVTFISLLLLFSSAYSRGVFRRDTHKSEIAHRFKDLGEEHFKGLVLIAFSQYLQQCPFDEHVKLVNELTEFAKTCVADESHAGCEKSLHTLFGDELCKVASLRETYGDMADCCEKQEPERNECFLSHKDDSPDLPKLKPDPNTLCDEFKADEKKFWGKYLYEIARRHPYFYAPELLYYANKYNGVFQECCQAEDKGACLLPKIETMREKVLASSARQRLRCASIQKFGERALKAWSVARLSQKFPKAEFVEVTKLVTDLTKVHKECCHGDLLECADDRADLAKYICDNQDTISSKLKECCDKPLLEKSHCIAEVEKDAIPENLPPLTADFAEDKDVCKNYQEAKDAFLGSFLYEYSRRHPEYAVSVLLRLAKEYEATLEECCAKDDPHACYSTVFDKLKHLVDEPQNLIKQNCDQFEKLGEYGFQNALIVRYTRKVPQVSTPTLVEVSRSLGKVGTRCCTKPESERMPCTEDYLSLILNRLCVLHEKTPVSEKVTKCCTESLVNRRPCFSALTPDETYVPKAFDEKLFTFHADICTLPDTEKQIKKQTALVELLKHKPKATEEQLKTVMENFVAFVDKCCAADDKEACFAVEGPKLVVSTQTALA

Compound: CN1CCN(C(=O)OC2=C(c3cccc4ncccc34)Oc3cc4ccccc4cc3-n3cccc32)CC1
- Activity (Emu-TCL1): Active
- Activity (SCC-4 [1]): Active
- IC50 [2]: 400 nM
- Activity (Tubulin (Homo sapiens) [3]): Active
- Activity (Albumin): Active
- IC50 (A2780): 600 nM
- Ratio IC50 [4]: 0.71
- Activity [5]: Non-Toxic
- Activity [6]: Non-Toxic
- Activity (SCC-4 [7]): Active
- Activity (HeLa [8]): Active
- inhibition [9]: Active
- solubility at 24 h [10]: 204 µM (≈ 103 µg/mL)
- k el [11]: 0.000367 s⁻¹
- Activity (Tubulin (Homo sapiens) [12]): Active

- Activity (Tubulin (Homo sapiens) [3]): Active
- inhibition [9]: Active
- solubility at 24 h [10]: 271 µM (≈ 132 µg/mL)
- k el [11]: 0.000127 s⁻¹
Compound: O=C(OC1=C(c2cccc3ncccc23)Oc2cc3ccccc3cc2-n2cccc21)C1CCNCC1
- Activity (Emu-TCL1): Active
- Activity (SCC-4 [1]): Active
- Activity (HeLa [13]): Active
- Activity [5]: Non-Toxic
- Activity [6]: Non-Toxic
- Activity (SCC-4 [7]): Active
- Activity (HeLa [14]): Active
- Activity (HeLa [15]): Active
- Activity (HeLa [16]): Active
